# Compound activity: PubChem, several laboratories
# A selection: hits, their analogues and other compounds. The true share with any hit is near 3.9%.
# ABCB6 inh MLPCN = blocks the human ABCB6 transporter | fluorescence ratio to DMSO, % at 10 µM | hit rate 0.19% among 360,000 | K562-ABCB6 porphyrin accumulation, flow cytometry, 1 h; hits give low values | Q9NP58;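 active means fluorescence ratio to DMSO below 75%, the collection mean minus 3 SD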;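 further: signal is porphyrin accumulated inside mitochondria; 100% equals median channel fluorescence of DMSO control wells; lower ratio means ABCB6 inhibition with less porphyrin fluorescence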
# SR-BI HDL uptake = mouse SR-BI HDL lipid transfer inhibition. Q61009. inhibition, % at 12.5 µM. hit rate 0.96% among 320,000. AID 488896. ldlA[mSR-BI] CHO cells, DiI-HDL uptake fluorescence, 3 h;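 active means mean replicate inhibition of at least 70% and a set share of replicates each scoring 70 or more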;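 further: 0% = median of neutral control wells and 100% = median of positive control wells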
# HIF act = HIF pathway transcriptional activation. U2OS HRE-luciferase reporter, luminescence; normalized: DMSO 0%, desferrioxamine 100%. activation, % at 7.5 µM (by protocol). hit rate 0.32% among 300,000. AID 1910;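 active means mean activation of at least 10% of the iron chelator positive control signal, with at least half of replicates also reaching 10%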
# FXN GAA850 act = increases GAA850 frataxin promoter reporter activity; HEK293 lucGAA850 FXN promoter luciferase reporter, 24 h; percent of 10 µM SAHA response; activation, % at 6 µM; hit rate 0.56% among 360,000; AID 540364;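 active means activation above the average of all compounds screened plus 3 SD, cutoff fixed separately per campaign, cut at about 7.5% in these data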;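 further: 0% = DMSO wells and 100% = 10 µM SAHA wells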
# SR-BI DiI-HDL act = SR-BI HDL lipid transfer activation; AID 504775; CHO ldlA[mSR-BI] cells, DiI-HDL uptake fluorescence, 3 h; 100 = double the neutral-control signal; hit rate 0.096% among 320,000; activation, % at 12.5 µM;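 active means mean replicate activation of at least 60% and every replicate at or above 60%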;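 further: 0% = median plate neutral-control signal and 100% = twice that signal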
#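 Material: SR-BI-overexpressing, LDLR-lacking CHO cells; schedule: compound exposure 3 h, 37 °C; reagent: DiI-labelled HDL at 10 µg/mL final; technique: bottom-read fluorescence, 550/595 nm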
# AHR activator = human AHR activation; hit rate 2.5% among 320,000; AHR-responsive luciferase reporter cells, luminescence; activation, % at 5 µM; P35869; in the data active means activation above about 47%;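 further: 0% = vehicle wells and 100% = reference agonist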
# Target sequence (P35869 whole entry, looked up): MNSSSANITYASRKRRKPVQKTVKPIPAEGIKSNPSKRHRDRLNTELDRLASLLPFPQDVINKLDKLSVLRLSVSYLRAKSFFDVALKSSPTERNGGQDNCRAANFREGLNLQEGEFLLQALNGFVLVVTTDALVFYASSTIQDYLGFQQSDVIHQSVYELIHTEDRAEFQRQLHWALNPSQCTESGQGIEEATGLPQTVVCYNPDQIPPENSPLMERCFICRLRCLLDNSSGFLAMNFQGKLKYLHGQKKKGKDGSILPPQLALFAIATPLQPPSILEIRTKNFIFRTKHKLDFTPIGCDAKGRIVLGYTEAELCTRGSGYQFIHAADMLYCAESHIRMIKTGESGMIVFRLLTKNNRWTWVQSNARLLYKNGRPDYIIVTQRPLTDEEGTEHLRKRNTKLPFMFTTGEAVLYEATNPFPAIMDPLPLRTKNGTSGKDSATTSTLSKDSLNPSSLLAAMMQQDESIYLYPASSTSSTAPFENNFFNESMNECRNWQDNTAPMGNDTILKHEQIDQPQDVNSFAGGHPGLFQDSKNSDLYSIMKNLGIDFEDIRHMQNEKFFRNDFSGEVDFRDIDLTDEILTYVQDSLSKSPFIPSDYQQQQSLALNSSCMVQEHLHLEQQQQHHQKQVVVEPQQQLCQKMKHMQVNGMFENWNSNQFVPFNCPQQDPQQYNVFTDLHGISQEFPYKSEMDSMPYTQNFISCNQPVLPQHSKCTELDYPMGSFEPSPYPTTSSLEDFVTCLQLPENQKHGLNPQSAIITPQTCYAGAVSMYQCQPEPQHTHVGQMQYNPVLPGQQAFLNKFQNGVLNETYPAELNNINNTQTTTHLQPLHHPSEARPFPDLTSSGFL
# * marks the source's active call; other numbers are inactive results; . = no result shown.
SMILES,ABCB6 inh MLPCN,SR-BI HDL uptake,HIF act,FXN GAA850 act,SR-BI DiI-HDL act,AHR activator
O=C(Nc1nnc(-c2ccc(F)cc2)s1)c1ccco1,103,-17,1,2,17,-2
COc1ccc(OC(C)C(=O)N2CCOCC2)cc1 (centres undefined),99,2,0,0,-2,-1
O=C(c1ccccc1)c1c[nH]c2ccccc12,97,-20,1,2,20,.
CCc1cc2c(=O)c(-c3cnn(-c4ccccc4)c3)coc2c(CN2CCOCC2)c1O,91,40,1,-2,-40,-3
O=C(N/N=C/c1ccco1)c1cccc(N2CCCC2=O)c1,92,6,1,2,-6,6
O=C(CCC(=O)N/N=C/c1c[nH]c2ccccc12)NCc1ccccc1,96,7,-1,1,-7,19
c1ccc(-n2nnc(-c3nccs3)n2)cc1,98,-3,-1,5,3,54*
CCCOc1ccc(C(F)(F)F)cc1NC(=O)c1cc(C)on1,102,72*,.,-1,-72,0
Cc1cc(NC(=O)Nc2cc(C)nn2-c2ccccc2)n(-c2ccccc2)n1,93,84*,-28,-2,-84,2
Cc1ccc(-n2nc(C)c3c2OC(N)=C(C#N)C3c2ccco2)cc1 (centres undefined),118,-27,0,3,27,63*
Cc1ccc2nc(C)cc(N/N=C/c3cccnc3)c2c1,98,6,0,1,-6,43
O=C(NCCCn1ccnc1)c1ccc(Cl)cc1,98,3,5,3,-3,26
Nc1n[nH]c(N)c1N=Nc1ccc(F)cc1,94,-16,0,2,16,2
Cc1cc(NC(=O)c2ccccc2)n(-c2nc3ccccc3[nH]2)n1,97,64,24*,2,-64,17
O=C(N/N=C/c1ccccc1[N+](=O)[O-])c1cccs1,95,-4,5,5,4,27
CN(C)c1nc(-c2ccccn2)nnc1-c1ccccc1,90,32,105*,-6,-32,85*
COc1ccc(OCC(=O)NC(=S)Nc2ccc3c4c(cccc24)CC3)cc1,100,10,0,1,-10,5
O=C(CCl)c1ccc2c(c1)CCN2C(=O)C1CCCCC1,100,18,3,6,-18,0
CC1(C(=O)NS(=O)(=O)c2ccccc2Cl)CCN1C(=O)Cc1ccccc1 (centres undefined),99,.,.,-2,.,.
CCc1ccc2[nH]cc(S(=O)(=O)c3ccc(C)c(C)c3)c(=O)c2c1,99,-12,-1,0,12,1
Cc1occc1-c1nnc(SCC(=O)N2CCN(c3ccc(F)cc3)CC2)n1C,89,8,0,1,-8,-1
O=C(CSc1nc2ccccc2c(=O)[nH]1)Nc1ccc(Br)cc1,106,-20,38*,0,20,15
O=C1Nc2ccc(Cl)cc2/C1=C/C1CC=CCC1 (centres undefined),82,7,394*,5,-7,20
Clc1ccc(/C=N/Nc2ncnc3ccccc23)cc1Cl,102,28,2,7,-28,58*
Clc1ccc(-c2onc3c2CCCC3)cc1,96,-2,1,2,2,-4
SMILES,ABCB6 inh MLPCN,SR-BI HDL uptake,HIF act,FXN GAA850 act,SR-BI DiI-HDL act,AHR activator
c1ccc(C(c2nnnn2Cc2ccco2)N2CCN(c3nc4ccccc4s3)CC2)cc1 (centres undefined),112,.,0,-4,.,2
CCc1cccc(CC)c1N1C(=O)c2cc(N3CCOCC3)c([N+](=O)[O-])cc2C1=O,95,75*,0,1,-75,0
Cc1ccc(OCC(O)Cn2c(N3CCOCC3)nc3c2c(=O)[nH]c(=O)n3C)cc1 (centres undefined),98,-13,0,1,13,1
COc1ccc(/C=N/NC(=O)CNS(=O)(=O)c2ccccc2)cc1,97,-12,.,2,12,4
CCOC(=O)CNC(=O)N1CCc2ccc(NC(=O)c3ccccc3Cl)cc2C1,98,96*,-20,-1,-96,5
O=C1N=C(N2CCOCC2)SC1=Cc1ccco1,94,-13,.,-1,13,.
C=C(C)C1CC=C(C)/C(=N\NC(=S)Nc2ccc(C)cc2)C1 (centres undefined),93,-1,1,2,1,48*
CCC(C(=O)Nc1ccc(OC)c(Cl)c1)c1ccccc1 (centres undefined),87,14,0,-1,-14,0
Cc1cc(C)cc(-n2c(C)cc(/C=N\NC(=O)COc3cccc4cccnc34)c2C)c1,105,76*,0,2,-76,16
O=C(N/C(=C/c1ccc(Cl)cc1)c1nc2ccccc2[nH]1)c1ccco1,99,1,0,-3,-1,70*
c1cc(Nc2ncnc3sccc23)cc(-c2nnc3n2CCCCC3)c1,90,-5,1,3,5,49*
COc1ccc(CNC(=O)C2CCCN(S(=O)(=O)N3CCC(C)CC3)C2)c(OC)c1 (centres undefined),100,18,0,2,-18,6
COc1ccc(-n2c(SCC(=O)N3CCCCC3C)nnc2-c2cccnc2)cc1 (centres undefined),105,-117,0,-1,117*,3
COc1ccc(NC(=O)C23CC4CC(C2)CC(n2cnc(Br)n2)(C4)C3)cc1Cl,106,44,0,0,-44,51*
O=C(COc1ccc(C(=O)c2ccccc2)cc1)NC1CCCCC1,93,-69,-1,-3,69*,1
O=C(Nc1ccccc1)c1cc(N2CCOCC2)nc2ccccc12,.,50,-1,0,-50,58*
COc1ccc(-c2c(C#N)c(N)nc3c2CCC3)cc1,95,25,1,2,-25,9
CCCc1[nH]n(-c2ccc([N+](=O)[O-])cc2)c(=O)c1C=NCCc1c[nH]c2ccccc12,99,79*,0,2,-79,6
Cc1ccc(NC2=C(N3CCCCC3)C(=O)c3ccccc3C2=O)cc1,100,73*,1,4,-73,11
O=C(Nc1nnc(-c2ccc(Br)cc2)o1)C1=COCCO1,96,-14,0,0,14,4
Oc1c(Cl)cc(Cl)cc1C=Nc1cc(C(F)(F)F)ccc1N1CCc2ccccc2C1,95,27,3,2,-27,68*
Cc1ccc(C)c(SCC(=O)NNC(=O)c2csc(N3CCOCC3)n2)c1,103,8,0,1,-8,1
COc1ccccc1Nc1nc(-c2sc(NC(=O)C(C)(C)C)nc2C)cs1,112,85*,1,0,-85,29
CCOC(=O)c1c(S(=O)(=O)NCc2ccc(C)o2)c(C)n(C)c1C,99,4,70*,0,-4,2
Cc1ccccc1OCc1nnc(SCC(=O)NC2CCCCC2)o1,105,-9,-1,0,9,1
O=C(Nc1ccc(Cl)cc1C(=O)Nc1ccccn1)c1ccco1,101,67,0,1,-67,64*
